# From ChEMBL document CHEMBL4706563, “Triphenylethylene analogues: Design, synthesis and evaluation of antitumor activity and topoisomerase inhibitors” (Eur J Med Chem, 2020)
# Activity calls are given as the source filed them. The rule behind the calls is not given here.
# Assays:
# Assay type in all cases: functional
# MCF7 = test: Antiproliferative activity against human MCF7 cells assessed as growth inhibition at 10 uM relative to control; conditions: read-out: GI
# Summary of the method: (§1)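 Single-dose screen run by the US National Cancer Institute across its 60-human tumour cell line panel. Each compound was tested at one concentration. Percent growth inhibition was recorded for each cell line.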
# [1] = Antiproliferative activity against human colon cancer cells; conditions: Colon cancer cell line
# SF-295 = test: Antiproliferative activity against human SF-295 cells assessed as growth inhibition at 10 uM relative to control; conditions: read-out: GI; summary of the method: as §1
# MDA-MB-468 = test: Antiproliferative activity against human MDA-MB-468 cells assessed as growth inhibition at 10 uM relative to control; conditions: read-out: GI; summary of the method: as §1
# [2] = Antiproliferative activity against human renal cancer cells; conditions: Renal cancer cell line
# A549 = test: Antiproliferative activity against human A549 cells assessed as growth inhibition at 10 uM relative to control; conditions: read-out: GI; summary of the method: as §1
# UACC-62 = test: Antiproliferative activity against human UACC-62 cells assessed as growth inhibition at 10 uM relative to control; conditions: read-out: GI
# Summary of the method: (§2)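 NCI 60 human tumour cell line panel screen. Compounds tested at a single dose and growth inhibition (%) determined for each line.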
# [3] = Antiproliferative activity against human breast cancer cells; conditions: Breast cancer cell line
# SNB-19 = test: Antiproliferative activity against human SNB-19 cells assessed as growth inhibition at 10 uM relative to control; conditions: read-out: GI; summary of the method: as §2
# NCI-H322M = test: Antiproliferative activity against human NCI-H322M cells assessed as growth inhibition at 10 uM relative to control; conditions: read-out: GI; summary of the method: as §1
# T47D = test: Antiproliferative activity against human T47D cells assessed as growth inhibition at 10 uM relative to control; conditions: read-out: GI; summary of the method: as §2
# HCC 2998 = test: Antiproliferative activity against human HCC 2998 cells assessed as growth inhibition at 10 uM relative to control; conditions: read-out: GI; summary of the method: as §1
# RPMI-8226 = test: Antiproliferative activity against human RPMI-8226 cells assessed as growth inhibition at 10 uM relative to control; conditions: read-out: GI; summary of the method: as §1
# OVCAR-4 = test: Antiproliferative activity against human OVCAR-4 cells assessed as growth inhibition at 10 uM relative to control; conditions: read-out: GI; summary of the method: as §1
# [4] = Antiproliferative activity against human Non-small cell lung cancer cells; conditions: Non-small cell lung cancer cell line
# HCT-116 = test: Antiproliferative activity against human HCT-116 cells assessed as growth inhibition at 10 uM relative to control; summary of the method: as §1
# [5] = Antiproliferative activity against human Melanoma cells; conditions: Melanoma cell line
# A498 = test: Antiproliferative activity against human A498 cells assessed as growth inhibition at 10 uM relative to control; conditions: read-out: GI; summary of the method: as §1
# CAKI-1 = test: Antiproliferative activity against human CAKI-1 cells assessed as growth inhibition at 10 uM relative to control; conditions: read-out: GI; summary of the method: as §1
# K562 = test: Antiproliferative activity against human K562 cells assessed as growth inhibition at 10 uM relative to control; conditions: read-out: GI; summary of the method: as §1
# SK-MEL-5 = test: Antiproliferative activity against human SK-MEL-5 cells assessed as growth inhibition at 10 uM relative to control; conditions: read-out: GI; summary of the method: as §2
# HOP-92 = test: Antiproliferative activity against human HOP-92 cells assessed as growth inhibition at 10 uM relative to control; conditions: read-out: GI; summary of the method: as §1
# NCI-H522 = test: Antiproliferative activity against human NCI-H522 cells assessed as growth inhibition at 10 uM relative to control; conditions: read-out: GI; summary of the method: as §1
# NCI/ADR-RES = test: Antiproliferative activity against human NCI/ADR-RES cells assessed as growth inhibition at 10 uM relative to control; conditions: read-out: GI; summary of the method: as §1
# HOP-62 = test: Antiproliferative activity against human HOP-62 cells assessed as growth inhibition at 10 uM relative to control; conditions: read-out: GI; summary of the method: as §1
# MDA-MB-231 = test: Antiproliferative activity against human MDA-MB-231 cells assessed as growth inhibition at 10 uM relative to control; conditions: read-out: GI; summary of the method: as §1
# KM12 = test: Antiproliferative activity against human KM12 cells assessed as growth inhibition at 10 uM relative to control; conditions: read-out: GI; summary of the method: as §1
# SR = test: Antiproliferative activity against human SR cells assessed as growth inhibition at 10 uM relative to control; conditions: read-out: GI; summary of the method: as §2
# SK-MEL-28 = test: Antiproliferative activity against human SK-MEL-28 cells assessed as growth inhibition at 10 uM relative to control; conditions: read-out: GI; summary of the method: as §2
# Malme-3M = test: Antiproliferative activity against human Malme-3M cells assessed as growth inhibition at 10 uM relative to control; conditions: read-out: GI; summary of the method: as §1
# IGROV-1 = test: Antiproliferative activity against human IGROV-1 cells assessed as growth inhibition at 10 uM relative to control; conditions: read-out: GI; summary of the method: as §1
# ACHN = test: Antiproliferative activity against human ACHN cells assessed as growth inhibition at 10 uM relative to control; conditions: read-out: GI; summary of the method: as §1
# HCT-15 = test: Antiproliferative activity against human HCT-15 cells assessed as growth inhibition at 10 uM relative to control; conditions: read-out: GI; summary of the method: as §1
# SN12C = test: Antiproliferative activity against human SN12C cells assessed as growth inhibition at 10 uM relative to control; conditions: read-out: GI; summary of the method: as §2
# 786-0 = test: Antiproliferative activity against human 786-0 cells assessed as growth inhibition at 10 uM relative to control; conditions: read-out: GI; summary of the method: as §1
# TK-10 = test: Antiproliferative activity against human TK-10 cells assessed as growth inhibition at 10 uM relative to control; conditions: read-out: GI; summary of the method: as §2
# SNB-75 = test: Antiproliferative activity against human SNB-75 cells assessed as growth inhibition at 10 uM relative to control; conditions: read-out: GI; summary of the method: as §2
# SK-MEL-2 = test: Antiproliferative activity against human SK-MEL-2 cells assessed as growth inhibition at 10 uM relative to control; conditions: read-out: GI; summary of the method: as §1
# [6] = Antiproliferative activity against human CNS cancer cells; conditions: CNS cell
# HT-29 = test: Antiproliferative activity against human HT29 cells assessed as growth inhibition at 10 uM relative to control; conditions: read-out: GI; summary of the method: as §1
# SK-OV-3 = test: Antiproliferative activity against human SK-OV-3 cells assessed as growth inhibition at 10 uM relative to control; conditions: read-out: GI; summary of the method: as §2
# SW-620 = test: Antiproliferative activity against human SW-620 cells assessed as growth inhibition at 10 uM relative to control; conditions: read-out: GI; summary of the method: as §2
# [7] = Antiproliferative activity against human ovarian cancer cells; conditions: Ovarian cancer cell line
# BT-549 = test: Antiproliferative activity against human BT-549 cells assessed as growth inhibition at 10 uM relative to control; summary of the method: as §1
# MDA-MB-435 = test: Antiproliferative activity against human MDA-MB-435 cells assessed as growth inhibition at 10 uM relative to control; conditions: read-out: GI; summary of the method: as §1
# DU-145 = test: Antiproliferative activity against human DU-145 cells assessed as growth inhibition at 10 uM relative to control; conditions: read-out: GI; summary of the method: as §1
# SF-539 = test: Antiproliferative activity against human SF-539 cells assessed as growth inhibition at 10 uM relative to control; conditions: read-out: GI; summary of the method: as §1
# [8] = read-out: LC50 (the source's name)
smiles,measurement,setting,value
C/C(=C(/c1ccccc1)c1ccc(OCC(O)CNCCN2CCOCC2)cc1)c1ccccc1 (stereo unspecified),inhibition of growth at 10 µM,MCF7,55.4%
same,GI50,[1],2.06 µM
same,LC50,[1],13.8 µM
same,TGI,[1],5.51 µM
same,inhibition of growth at 10 µM,SF-295,28.8%
same,inhibition of growth at 10 µM,MDA-MB-468,46.9%
same,GI50,[2],2.4 µM
same,TGI,[2],7.75 µM
same,CC50,[2]; [8],22 µM
same,inhibition of growth at 10 µM,A549,29.2%
same,inhibition of growth at 10 µM,UACC-62,37.3%
same,GI50,[3],3.69 µM
same,TGI,[3],9.08 µM
same,CC50,[3]; [8],29.1 µM
same,inhibition of growth at 10 µM,SNB-19,8.8%
same,inhibition of growth at 10 µM,NCI-H322M,27.3%
same,inhibition of growth at 10 µM,T47D,10.7%
same,inhibition of growth at 10 µM,HCC 2998,-59.6%
same,inhibition of growth at 10 µM,RPMI-8226,79.8%
same,inhibition of growth at 10 µM,OVCAR-4,29.8%
same,GI50,[4],4.19 µM
same,TGI,[4],12.2 µM
same,CC50,[4]; [8],36.3 µM
same,growth inhibition (GI),HCT-116,inactive
same,GI50,[5],1.87 µM
same,LC50,[5],8.55 µM
same,TGI,[5],3.74 µM
same,inhibition of growth at 10 µM,A498,20.1%
same,inhibition of growth at 10 µM,CAKI-1,32.1%
same,inhibition of growth at 10 µM,K562,97.6%
same,inhibition of growth at 10 µM,SK-MEL-5,71%
same,inhibition of growth at 10 µM,HOP-92,40.9%
same,inhibition of growth at 10 µM,NCI-H522,55.5%
same,inhibition of growth at 10 µM,NCI/ADR-RES,19.8%
same,inhibition of growth at 10 µM,HOP-62,25.1%
same,inhibition of growth at 10 µM,MDA-MB-231,70.6%
same,inhibition of growth at 10 µM,KM12,45.7%
same,inhibition of growth at 10 µM,SR,99.3%
same,inhibition of growth at 10 µM,SK-MEL-28,-86.2%
same,inhibition of growth at 10 µM,Malme-3M,-71.7%
same,inhibition of growth at 10 µM,IGROV-1,36.6%
same,inhibition of growth at 10 µM,ACHN,18.6%
same,inhibition of growth at 10 µM,HCT-15,95.5%
same,inhibition of growth at 10 µM,SN12C,23.9%
same,inhibition of growth at 10 µM,786-0,2.44%
same,inhibition of growth at 10 µM,TK-10,26.5%
same,inhibition of growth at 10 µM,SNB-75,34.2%
same,inhibition of growth at 10 µM,SK-MEL-2,5.09%
same,GI50,[6],2.81 µM
same,TGI,[6],9.9 µM
same,CC50,[6]; [8],25.2 µM
same,inhibition of growth at 10 µM,HT-29,96.8%
same,inhibition of growth at 10 µM,SK-OV-3,4.57%
same,inhibition of growth at 10 µM,SW-620,51%
same,GI50,[7],5.2 µM
same,TGI,[7],16.3 µM
same,CC50,[7]; [8],45.8 µM
same,growth inhibition (GI),BT-549,inactive
same,inhibition of growth at 10 µM,MDA-MB-435,-63.8%
same,inhibition of growth at 10 µM,DU-145,32.2%
same,inhibition of growth at 10 µM,SF-539,27.2%
